The list is not random: actives were taken first. Their share in the collection is about 2.3%.
Rtt109 HAT inh: inhibitors of Candida albicans Rtt109/Vps75 histone acetyltransferase; Q5AAJ8; purified Rtt109/Vps75, ThioGlo CoA-SH fluorescence, 4 h; inhibition, % at 34.9 µM; hit rate 0.16% among 330,000; AID 540336;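 active means inhibition of at least 50% in every replicate; inconclusive means best replicate reaches 50% inhibition but some replicates fall short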
Target sequence (Q5AAJ8 whole entry, looked up): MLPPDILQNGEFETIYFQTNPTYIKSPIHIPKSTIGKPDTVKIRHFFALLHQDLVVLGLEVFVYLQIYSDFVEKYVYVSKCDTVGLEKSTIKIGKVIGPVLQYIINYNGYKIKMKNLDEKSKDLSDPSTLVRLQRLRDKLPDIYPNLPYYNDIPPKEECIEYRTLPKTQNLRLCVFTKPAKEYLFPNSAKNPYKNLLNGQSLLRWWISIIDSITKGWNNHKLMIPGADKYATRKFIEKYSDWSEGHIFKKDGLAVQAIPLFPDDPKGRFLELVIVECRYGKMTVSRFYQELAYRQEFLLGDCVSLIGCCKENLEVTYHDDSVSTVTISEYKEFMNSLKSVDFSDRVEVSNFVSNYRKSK
Arr AP2 block: human beta-arrestin and AP2 interaction inhibition; FITC-arrestin peptide / GST-AP2 beads, flow cytometry; AP2 beta2 appendage carries R879A mutation; inhibition, % at 10 µM; hit rate 0.31% among 340,000;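 active means inhibition above a set limit, near 3 SD of compounds lacking own fluorescence, cut at about 54% in these data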;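 further: plate controls were DMSO wells for no effect and 5 µM unlabelled arrestin peptide for full effect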
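Assay system: GST-AP2 R879A bound to glutathione beads, E. coli-expressed; Medium: PBS with 0.05% Tween 20 and 0.1% BSA; Also added: fluorescein-tagged arrestin peptide at 50 nM final; Timing: 12 min plus 1 h, RT; Measured by: flow cytometry, FL1 (488/535 nm); Evaluation: percent drop in bead-associated FITC signal.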
PAX8 reporter: lowers PAX8-driven luciferase in RMG-I cells; inhibition, % at 12.6 µM; hit rate 1.2% among 360,000; RMG-I TPO-luciferase reporter, SteadyGlo, 24 h; AID 652154;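 active means mean replicate inhibition at least 60% with every replicate also reaching 60%; inconclusive means only one of the two criteria is met; inactive means mean below 60% and not all replicates reaching 60%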;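 further: luciferase light reporting Pax8 driven TPO promoter activity; plate controls were median of neutral control wells for no effect and mitoxantrone controls for full effect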
N-glyco inh: blocks N-linked glycosylation in D54 reporter cells. hit rate 0.23% among 360,000. AID 588692. D54 ERlucT glycosylation luciferase reporter, 24 h; percent of 100 nM tunicamycin response. reporter increase, % at 12.5 µM;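 active means mean luciferase reporter signal, scaled so untreated is 0 and the glycosylation-blocking control 100, at or above a set limit in every replicate; inconclusive means mean reaches the limit but not every replicate does; inactive means mean below the limit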;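 further: luciferase carries N-glycosylation sites so blocking glycosylation raises the light; 0% = median of neutral control wells and 100% = median of 100 nM tunicamycin wells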
PfHsp90 yeast 2: inhibits growth of yeast expressing Plasmodium falciparum Hsp90 | S. cerevisiae expressing PfHsp90, BacTiter-Glo ATP, 48 h; yeast lacking PDR1 and PDR3 efflux regulators | AID 504621 | inhibition, % at 9.4 µM | hit rate 0.32% among 310,000;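 active means every replicate shows inhibition above about 80%, whatever the replicate mean, limit read from the data; inconclusive means mean inhibition reaches the set limit but some replicate falls short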;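 further: 0% = DMSO neutral controls and 100% = 20 µM radicicol positive controls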
Env fusion inh: blocks HIV Env-driven cell-cell fusion; hit rate 1.1% among 360,000; HeLa-JRFL Env/CEM21 cell fusion, luciferase; inhibition, % at 12.3 µM;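 active means mean replicate inhibition score of at least 50 and every replicate individually at or above 50; inconclusive means only one of the two criteria met; inactive means mean below 50 and not all replicates reaching 50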;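 further: 0% = plate neutral controls and 100% = maraviroc near 300 nM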
An asterisk follows results filed as active; i = inactive; ? = inconclusive; . = no result given; [ ] = dose if it differs, or a comment.

SMILES	Rtt109 HAT inh	Arr AP2 block	PAX8 reporter	N-glyco inh	PfHsp90 yeast 2	Env fusion inh
Cc1cccc(Nc2nc(N)c([N+](=O)[O-])c(N3CCCC(C)C3)n2)c1 (stereo not drawn)	-9	8	47	-8	104*	12
C[C@@H]1CCCCO[C@H](CN(C)C)[C@@H](C)CN([C@H](C)CO)C(=O)c2cc(NC(=O)Nc3ccc(C(F)(F)F)cc3)ccc2O1	.	.	-2	.	.	0[16.7 µM]
CCOc1ccc(-c2nnc(SCC(=O)Nc3ccc4c(c3)c3ccccc3n4CC)n2N)cc1	4	-7	36	73*	-12	-224
CC(C)NC(=O)N(C)C[C@H]1Oc2ncc(C#Cc3ccccc3F)cc2C(=O)N([C@H](C)CO)C[C@@H]1C	.	.	.	.	.	8[16.7 µM]
COc1ccc(C2CC(=O)C(C=NCCO)=C(O)C2)cc1 (stereo not drawn)	54*	3	14	-1	13	-11
O=C(/C=C/c1ccncc1)c1ccc2c(c1)OCCO2	18	35	-22	70*	10	10
CCOc1ccccc1NC(=O)Nc1ccc2c(c1)OCO2	3	-11	-24	0	-3	-5
C[C@@H]1CN([C@@H](C)CO)C(=O)c2cc(C#C[C@@H](C)O)cnc2O[C@@H]1CN(C)C(=O)Cc1ccccn1	.	.	.	.	.	-6[16.7 µM]
CC(=O)O[C@@H]1C[C@H]2C(C)(C)C(=O)C=C[C@]2(C)[C@H]2CC[C@@]3(C)[C@H](c4ccoc4)OC(=O)[C@H]4O[C@]43[C@@]21C	-6	41	75*	-3	11	-63
C[C@]12C(=O)N(c3cccc(Cl)c3)C(=O)N1[C@@H]1c3ccccc3OC[C@@H]1[C@H]2c1ccccc1	-5	15	7	-5	6	56*
C[C@@H]1CCCCO[C@H](CN(C)CC2CCCCC2)[C@H](C)CN([C@@H](C)CO)C(=O)c2cc(NS(=O)(=O)c3ccc(Cl)cc3)ccc2O1	.	.	104*	.	.	5[16.7 µM]
O=C(Cc1ccncc1)NCC[C@@H]1CC[C@@H](NC(=O)C2CCCCC2)[C@H](CO)O1	.	.	-1	.	.	1[16.7 µM]
COc1ccc(-c2ccc3n(c2=O)C[C@H]2[C@H](CO)[C@@H](C(=O)NC4Cc5ccccc5C4)N[C@@H]32)cc1	.	.	14	.	.	.
COc1ccc(NC(=O)N2C[C@@H]3N[C@H](C2)C3c2ccc(-c3cccc(F)c3)cc2)cc1 (stereo partly drawn)	.	.	-7	.	.	.
C[C@@H]1CN([C@@H](C)CO)C(=O)c2cc(NS(=O)(=O)c3cccs3)ccc2O[C@H]1CN(C)S(=O)(=O)c1ccc(F)cc1	.	.	.	.	.	-10[16.7 µM]
CCOc1cccc(N(C(=O)Cc2cccs2)C(C(=O)NC2CCCCC2)c2cccn2C)c1 (stereo not drawn)	0	1	.	-7	-30	89*
CCOC(=O)N1CCN(C(=O)c2oc3ccc(S(=O)(=O)N4CC(C)CC(C)C4)cc3c2C)CC1 (stereo not drawn)	5	21	4	-3	.	62*
Cc1ccc(S(=O)(=O)N[C@H]2CC[C@@H](CC(=O)N3CCc4ccccc4C3)O[C@@H]2CO)cc1	.	.	4	.	.	12[16.7 µM]
COc1ccc([C@@H]2[C@@H]3C(=O)N(C(C)(C)C)C(=O)[C@@H]3[C@]3(Cc4ccccc4)C(=O)N(c4cccc(C)c4)C(=O)N23)cc1	-8	5	-1	56*	-13	19
C/C(=N/NC(=O)c1ccccn1)c1ccncc1	2	22	-69	-1	-8	-14
COc1ccccc1CN(C)C(=O)CN1CCN(C(=O)c2cccs2)CC1	-1	41	-7	3	.	68*
O=C(c1ccc(C(F)(F)F)cc1)N1CCC(=O)N(C(COCc2ccccc2)Cc2ccccc2)CC1 (stereo not drawn)	7	46	3	-3	-22	63*
CN(c1ncnc(N)c1[N+](=O)[O-])C1CCS(=O)(=O)C1 (stereo not drawn)	5	8	25	-10	9	59*
Cc1cc(C(=O)Nc2cccc3c2O[C@@H](CN(C)S(C)(=O)=O)[C@@H](C)CN([C@H](C)CO)C3=O)n(C)n1	.	.	.	.	.	4[16.7 µM]
COc1ccc(C(C(=O)NC2CCCC2)N(CC2CCCO2)C(=O)Cn2nnc(-c3ccc(C)o3)n2)cc1 (stereo not drawn)	0	0	14	-2	20	1
SMILES	Rtt109 HAT inh	Arr AP2 block	PAX8 reporter	N-glyco inh	PfHsp90 yeast 2	Env fusion inh
COc1ccc(N2CCN(C(=O)CSc3nnc4n3C(C)(C)Cc3ccccc3-4)CC2)cc1	-2	2	33	0	3	34
COc1ccc(CN(C)C[C@H]2Oc3ccc(NC(=O)Nc4ccc5c(c4)OCO5)cc3CC(=O)N([C@H](C)CO)C[C@H]2C)cc1	.	.	103*	.	.	11[16.7 µM]
COc1ccc(OC)c(CCNC(=O)Cn2nc(C)c3c(C)n(-c4ccc(C)cc4)nc3c2=O)c1	4	-2	71*	4	1	19
C[C@H](CO)N1C[C@H](C)[C@@H](CN(C)Cc2ccc(-c3ccccc3)cc2)Oc2ccc(NS(=O)(=O)c3ccccc3)cc2CC1=O	.	.	80*	.	.	-34[16.7 µM]
CCN(C[C@H]1N[C@@](CC)(C(=O)OC)[C@H]2C(=O)N(Cc3ccccc3)C(=O)[C@@H]12)C(=O)Nc1ccc(C)cc1	0	4	-104	2	-1	56*
COc1ccccc1-c1ccc([C@@H]2[C@H](CO)N(C(=O)C3CC3)C23CN(C(C)=O)C3)cc1	.	.	4	.	.	.
C[C@@H]1CCCCO[C@@H](CN(C)C(=O)Nc2ccc(F)cc2)[C@@H](C)CN([C@@H](C)CO)C(=O)c2cc(NC(=O)Nc3ccc(C(F)(F)F)cc3)ccc2O1	.	.	.	.	.	6[16.7 µM]
Cc1ccc(S(=O)(=O)N(C)C[C@H]2Oc3ccc(NC(=O)Nc4c(C)noc4C)cc3C(=O)N([C@@H](C)CO)C[C@H]2C)cc1	.	.	-6	.	.	9[16.7 µM]
COc1ccccc1-c1csc(C(NC(C)=O)c2cccc(F)c2)n1 (stereo not drawn)	.	.	-6	33*	.	-41
CO[C@@H]1CN(C)C(=O)c2cc(NC(=O)NC(C)C)ccc2OC[C@H](C)N(CCC(F)(F)F)C[C@@H]1C	.	.	-6	.	.	-5[16.7 µM]
FC(F)(F)c1cccc(NC(=S)NCc2ccc(Cl)cc2)c1	-19	16	17	-4	10	64*
CCO[C@@H]1OC(C(=O)N2CCN(Cc3ccc4c(c3)OCO4)CC2)=C[C@H](c2ccccc2)[C@H]1CCCO	.	.	-16	.	.	9[16.7 µM]
C[C@H](CO)N1C[C@H](C)[C@H](CN(C)S(=O)(=O)c2cccc(C#N)c2)OCc2ccccc2-c2c(n(C)c3ccccc23)C1=O	.	.	52	.	.	57*[16.7 µM]
COc1ccccc1S(=O)(=O)N[C@H]1C=C[C@@H](CC(=O)N2CCN(C)CC2)O[C@@H]1CO	.	.	-12	.	.	-10[16.7 µM]
C[C@@H]1CN([C@H](C)CO)C(=O)c2cc(NC(=O)Nc3ccc(C(F)(F)F)cc3)ccc2O[C@@H](C)CCCCO[C@@H]1CN(C)Cc1ccncc1	.	.	93*	.	.	14[16.7 µM]
Cc1cc(NCCCN(C)C)n2c(nc3ccccc32)c1C#N	-1	8	-4	34*	-1	21
CC[C@@]1(O)C(=O)OCc2c1cc1n(c2=O)Cc2cc3c(CN(C)C)c(O)ccc3nc2-1	i	40	102*	-9	-7	.
C[C@H]1CN([C@@H](C)CO)C(=O)c2c(c3ccccc3n2C)-c2ccccc2CO[C@@H]1CN(C)Cc1ccc(-c2ccccc2)cc1	.	.	82*	.	.	.
COc1ccc(-c2nc3ccccc3s2)cc1O	-1	6	74*	-22	14	-57
